Most compounds without a hit are left out; they make up all but 1.3% or so of the library.
CendR NRP1 mod: NRP-1/CendR interaction modulation; FAM-RPARPAR peptide binding to NRP-1, fluorescence polarization; inhibition, % at 25 µM; 0.85% of 360,000 active; O14786;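 active = inhibition or corrected inhibition above about 18%, plus a signal ratio from 0.5 to 1.5, limit read from the data, passing the limit was not always enough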
Tn7 DDE FP: DD(E)-Tn7 binding inhibition, primary FP screen; P02675; 0.13% of 370,000 active; inhibition, % at 8.3 µM; FP displacement of FITC-Tn7 peptide from fibrin DD(E); 0% = median of compound wells per plate;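 active = inhibition above the mean of compounds falling within the control limits plus 3 SD of them, cut at about 14% in these data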
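System: human fibrin DD(E); quantity: Fibrin-DD(E) at 2 µM final; also added: fluorescent Tn7 probe at 0.1 µM; compound dosing: single nominal test concentration of 8.3 µM per compound; schedule: 10 min preincubation, 3 h with tracer, room temperature; detection: fluorescence polarization of the labelled Tn7 tracer; repeats: one replicate per compound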
Tn6 DDE FP: DD(E)-Tn6 binding inhibition, primary FP screen; P02675; Fibrin DD(E) TRITC-Tn6 fluorescence polarization displacement; inhibition, % at 8.3 µM; 0.21% of 370,000 active;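 active = inhibition above a per-campaign cutoff: mean of compounds within control limits plus 3 SD, cut at about 15% in these data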
aDG glyco act: increases alpha dystroglycan glycosylation; 0.22% of 360,000 active; Pro5-aDG cells, alpha-DG glycosylation AlphaScreen (IIH6); 0% Pro5, 100% B10-LARGE cell signal; activation, % at 10 µM;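 active = activation of at least 8% versus controls, or a plate z-score of at least 8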;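 note: Pro5 are CHO cells carrying HIG-tagged alpha-DG that lacks glycosylation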
aDG conf: alpha-DG glycosylation activation, confirmation; shares compounds with aDG glyco act; Pro5-aDG cells, IIH6 AlphaLISA; scaled to LARGE-overexpressing B10 cells as 100%; activation, % at 10 µM (by protocol); 17% of 600 active; AID 651671;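 active = activation of at least 7% in one or more replicates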;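 note: cells exposed to compound for two days before detection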
DDE Tn7 confirm: DD(E)-Tn7 binding inhibition, FP confirmation. shares compounds with Tn7 DDE FP. FP displacement of TRITC-Tn7 peptide from DD(E); 0% set at plate's compound-well median. inhibition, % at 8.3 µM. 5% of 460 active;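 active = inhibition above the campaign cutoff, the mean of compounds within control limits plus 3 SD, cut at about 14% in these data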;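 note: displacers lower polarization since freed probe rises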
DDE Tn7 FP ctr: counter-screen for inhibitors of Tn7 peptide binding to fibrin DD(E); shares compounds with Tn7 DDE FP; AID 720633; inhibition, % at 8.3 µM; 3% of 460 active; TRITC-Tn7 probe displacement, fluorescence polarization;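 active = inhibition above the cutoff, the mean of compounds lying between the control bounds plus 3 SD of those compounds, cut at about 17% in these data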
Hits are given with their value; i = inactive; nt = no result shown; ! = repeats disagree.

SMILES	CendR NRP1 mod	Tn7 DDE FP	Tn6 DDE FP	aDG glyco act	others
CSCCC(c1nnnn1C1CCCCC1)N1CCC2(CC1)C(=O)NCN2c1ccccc1 (configuration not stated)	23.7	i	i	i
ClCCNc1nc2ccc(Cl)cc2[nH]1	i	14	i	i	DDE Tn7 confirm=i;DDE Tn7 FP ctr=i
COP(=S)(OC)SCn1nnc2ccccc2c1=O	i	i	i	i
Clc1ccc(-c2nc3ccc(Cl)cn3c2CN2CCOCC2)cc1	49.5	i	i	i
O=C1C2CCN(CC2)C1Cc1ccccc1O (configuration not stated)	nt	i	i	nt
O=C1C(Cc2cnc[nH]2)NC(=S)N1c1ccccc1 (configuration not stated)	i	i	i	i
COc1ccccc1N1CCN(Cc2cc(C)c(C)cc2O)CC1	i	i	i	i
COC(=O)C1=C(c2ccc3ccccc3c2)C[C@@H]2CC[C@H]1N2C(=O)NC1CCCCC1	i	nt	nt	i
Cc1c(NP(=O)(C(C)(C)C)C(C)(C)C)c(=O)n(-c2ccccc2)n1C	21.1	i	i	i
COC(=O)C1=C(c2ccc(C(C)=O)cc2)C[C@@H]2CC[C@H]1N2C(=O)NC1CCCCC1	i	i	i	7.3	aDG conf=i
O=C(c1cccnc1)N1Cc2ccccc2-n2nncc2C1	i	i	i	i
CC(=O)OC1(c2ccccc2)CCN(C2CCCCC2)CC1C (configuration not stated)	i	i	i	i
O=C1CC=C2C3CC4N(CCC45c4ccccc4N1C25)CC3=CCO (configuration not stated)	i	i	i	i
Cc1ccc2cc(C=C(C#N)C#N)c(Cl)nc2c1	i	15	i	i	DDE Tn7 confirm=i;DDE Tn7 FP ctr=i
c1ccc(Nc2ccc(Nc3ccccc3)cc2)cc1	28.9	i	i	i
CC[n+]1c(SC)ccc2cc(OC)ccc21	i	i	i	i
CCC(C(=O)N1CCC2(CC1)OCCO2)n1c2ccccc2c2nc(=O)cc(C)n21 (configuration not stated)	i	i	i	i
CC1CCC2[C@@H](C)C(=O)OC3O[C@]4(C)CCC1C32OO4 (some centres not stated)	i	i	i	2.6	aDG conf=i
COC(=O)CC1(CC(=O)OC)C(=O)N(c2ccccc2)C(=O)N(c2ccccc2)C1=O	i	i	i	i
CCN(CC)c1ccc(CN2CC=C(c3ccc(F)cc3)CC2)cc1	19.6	i	i	i
CCCCn1c(O)c(C(CC)=Nc2ccc(C(=O)O)cc2)c(=O)[nH]c1=O	i	15	i	i	DDE Tn7 confirm=i;DDE Tn7 FP ctr=i
Cc1c(CCN)ccc2c1[nH]c1ccccc12	i	i	i	i
COC(=O)C1=C(c2cccc(OCc3ccccc3)c2)C[C@@H]2CC[C@H]1N2C	i	i	i	i
COc1c(C)cc(C(=O)C2CCCN(Cc3ccccn3)C2)cc1C (configuration not stated)	i	i	i	i
CC1(C)N(O)C2CCCCC2N1O (configuration not stated)	i	i	i	i
SMILES	CendR NRP1 mod	Tn7 DDE FP	Tn6 DDE FP	aDG glyco act	others
CCCC/C(C)=C/[C@@H](NP(=O)(c1ccccc1)c1ccccc1)c1ccccc1	i	14.2	i	i
Cc1cccc(N=Nc2ccc(N(C)C)cc2)c1	i	i	i	i
Fc1ccc2nc(-c3ccc(CN4CCC(n5nnc6ccccc65)CC4)cc3)c(-c3ccccc3)nc2c1	nt	i	i	nt
CCC1(c2ccc(N)cc2)CCC(=O)NC1=O (configuration not stated)	i	i	i	12	aDG conf=i
O=C1C2CCN(CC2)C1Cc1ccc(OCCOc2ccccc2)cc1 (configuration not stated)	28.4	i	i	i
COc1ccc(CN2Cc3cc(N4CCCCC4)ccc3-n3nncc3C2)cc1	i	i	i	i
COC(=O)C1=C(c2cccc(OC)c2OC)C[C@@H]2CC[C@H]1N2C(=O)NCc1ccccc1	i	i	i	i
O=C(CN1CCCC1)Nc1ccc(Cl)cc1C(=O)c1ccccc1	i	i	i	i
CN1C[C@@H]2C[C@@H](c3cccn3-c3ccccn3)N3CCC[C@@]23C1=O	i	i	i	i
CCCNC(=O)Cn1cnc2sc(C(=O)N3CCC4(CC3)OCCO4)c(C)c2c1=O	i	i	i	14	aDG conf=i
Cc1ccc(C(=O)C2CN3CCC2CC3)cc1 (configuration not stated)	26	i	i	i
CC(=NCC1CCCO1)c1c(O)n(-c2ccccc2C)c(=O)[nH]c1=O (configuration not stated)	i	i	i	i
O=c1[nH]c2ccccc2n1C1CCN(C(c2cc3ccccc3o2)c2nnnn2-c2ccc3c(c2)OCCO3)CC1 (configuration not stated)	i	15	i	i
CCN1CC=C(c2c[nH]c3ccccc23)CC1	30.6	i	i	i
CN1CC[C@@]2(C)c3cc(O)ccc3N(C)[C@@H]12	27.5!	i	i	i
O=C(O)CC1OCC=C2CN3CCC45C6=CC(=O)C(=O)C([N+](=O)[O-])=C6NC4C1C2CC35 (configuration not stated)	25	nt	nt	i
CC[C@@H](CO)NC(=O)[C@@H]1C=C2c3cccc4[nH]cc(c34)C[C@H]2N(C)C1	i	16	i	i	DDE Tn7 confirm=i;DDE Tn7 FP ctr=i
Cn1cc(C(=O)OCC(=O)Nc2ccccc2)c2ccccc21	21	i	i	i
CCC(CO)NC(=O)C1C=C2c3cccc4[nH]cc(c34)CC2N(C)C1 (configuration not stated)	49.1	i	i	i
COC(=O)C(O)(c1ccc(N=Cc2ccccc2O)c(C)c1)C(F)(F)F (configuration not stated)	i	16	i	i	DDE Tn7 confirm=i;DDE Tn7 FP ctr=i
COC(=O)C1=C(c2ccc(-c3ccccc3)c(F)c2)C[C@@H]2CC[C@H]1N2C(=O)N1CCC(C)CC1	25	i	i	i
CC(=NCc1ccco1)c1c(O)n(-c2ccc(C)cc2)c(=O)[nH]c1=O	i	i	i	i

Screening data deposited in PubChem by several laboratories.
